According to ChEMBL document CHEMBL4673214, “Synthesis and antibacterial bioactivities of cationic deacetyl linezolid amphiphiles” (Eur J Med Chem, 2018):
Blank lines part the entries; values can stand above or below the compound they belong to.

Tests used:
Klebsiella pneumoniae [1] = assay: Antibacterial activity against carbapenem-resistant Klebsiella pneumoniae clinical isolate 3 assessed as reduction in bacterial growth incubated for 16 to 20 hrs by CLSI-based broth microdilution method; type: functional; conditions: time 16-20 hrs
In short: (§1)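 Clinical isolates tested by broth microdilution in cation-adjusted Mueller-Hinton broth. Cultures grown 4-6 h (~10^8 CFU/mL) were diluted to ~10^6 CFU/mL and mixed 1:1 with compound serial dilutions made from 256 down to 0.5 µg/mL (pre-mixing). Plates held at 37 °C for 16-20 h, then read for growth. Each concentration run in duplicate, whole experiment at least twice.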

Staphylococcus aureus [2] = assay: Antibacterial activity against Staphylococcus aureus ATCC 29213 assessed as reduction in bacterial growth incubated for 16 to 20 hrs by CLSI-based broth microdilution method; type: functional; conditions: time 16-20 hrs
In short: (§2)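 Broth microdilution following CLSI, in cation-adjusted Mueller-Hinton broth. Inoculum from a 4-6 h culture (~10^8 CFU/mL), diluted to ~10^6 CFU/mL. Water stocks were serially diluted in MHB (256 to 0.5 µg/mL) and mixed 1:1 with the inoculum. Plates ran 16-20 h at 37 °C. MIC was read visually. Each concentration was tested in duplicate, and the experiment was repeated at least twice.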

Klebsiella pneumoniae [3] = assay: Antibacterial activity against carbapenem-resistant Klebsiella pneumoniae clinical isolate 6 assessed as reduction in bacterial growth incubated for 16 to 20 hrs by CLSI-based broth microdilution method; type: functional; conditions: time 16-20 hrs; in short: as §1
Klebsiella pneumoniae [4] = assay: Antibacterial activity against carbapenem-resistant Klebsiella pneumoniae clinical isolate 8 assessed as reduction in bacterial growth incubated for 16 to 20 hrs by CLSI-based broth microdilution method; type: functional; conditions: time 16-20 hrs; in short: as §1
Klebsiella pneumoniae [5] = assay: Antibacterial activity against carbapenem-resistant Klebsiella pneumoniae clinical isolate 7 assessed as reduction in bacterial growth incubated for 16 to 20 hrs by CLSI-based broth microdilution method; type: functional; conditions: time 16-20 hrs; in short: as §1
Staphylococcus aureus [6] = assay: Antibacterial activity against methicillin-resistant Staphylococcus aureus clinical isolate 2 assessed as reduction in bacterial growth incubated for 16 to 20 hrs by CLSI-based broth microdilution method; type: functional; conditions: time 16-20 hrs; in short: as §1
Klebsiella pneumoniae [7] = assay: Antibacterial activity against carbapenem-resistant Klebsiella pneumoniae clinical isolate 5 assessed as reduction in bacterial growth incubated for 16 to 20 hrs by CLSI-based broth microdilution method; type: functional; conditions: time 16-20 hrs; in short: as §1
Klebsiella pneumoniae [8] = assay: Antibacterial activity against carbapenem-resistant Klebsiella pneumoniae clinical isolate 4 assessed as reduction in bacterial growth incubated for 16 to 20 hrs by CLSI-based broth microdilution method; type: functional; conditions: time 16-20 hrs; in short: as §1
Staphylococcus aureus [9] = assay: Antibacterial activity against methicillin-resistant Staphylococcus aureus clinical isolate 10 assessed as reduction in bacterial growth incubated for 16 to 20 hrs by CLSI-based broth microdilution method; type: functional; conditions: time 16-20 hrs; in short: as §1
Klebsiella pneumoniae [10] = assay: Antibacterial activity against carbapenem-resistant Klebsiella pneumoniae clinical isolate 10 assessed as reduction in bacterial growth incubated for 16 to 20 hrs by CLSI-based broth microdilution method; type: functional; conditions: time 16-20 hrs; in short: as §1
Staphylococcus aureus [11] = assay: Antibacterial activity against methicillin-resistant Staphylococcus aureus clinical isolate 5 assessed as reduction in bacterial growth incubated for 16 to 20 hrs by CLSI-based broth microdilution method; type: functional; conditions: time 16-20 hrs; in short: as §1
Enterobacteriaceae [12] = assay: Antibacterial activity against NDM1 producing carbapenem-resistant Enterobacteriaceae clinical isolate 3 assessed as reduction in bacterial growth incubated for 16 to 20 hrs by CLSI-based broth microdilution method; type: functional; conditions: time 16-20 hrs; in short: as §1
Enterobacteriaceae [13] = assay: Antibacterial activity against NDM1 producing carbapenem-resistant Enterobacteriaceae clinical isolate 1 assessed as reduction in bacterial growth incubated for 16 to 20 hrs by CLSI-based broth microdilution method; type: functional; conditions: time 16-20 hrs; in short: as §1
Salmonella enterica = assay: Antibacterial activity against Salmonella enterica ATCC 8387 assessed as reduction in bacterial growth incubated for 16 to 20 hrs by CLSI-based broth microdilution method; type: functional; conditions: time 16-20 hrs; in short: as §2
Enterobacteriaceae [14] = assay: Antibacterial activity against NDM1 producing carbapenem-resistant Enterobacteriaceae clinical isolate 8 assessed as reduction in bacterial growth incubated for 16 to 20 hrs by CLSI-based broth microdilution method; type: functional; conditions: time 16-20 hrs; in short: as §1
[15] = Solubility of the compound in water at room temperature; type: physicochemical; conditions: buffer
Enterococcus faecalis = assay: Antibacterial activity against Enterococcus faecalis ATCC 29212 assessed as reduction in bacterial growth incubated 16 to 20 hrs by CLSI-based broth microdilution method; type: functional; conditions: time 16-20 hrs; in short: as §2
Staphylococcus aureus [16] = assay: Antibacterial activity against methicillin-resistant Staphylococcus aureus clinical isolate 3 assessed as reduction in bacterial growth incubated for 16 to 20 hrs by CLSI-based broth microdilution method; type: functional; conditions: time 16-20 hrs; in short: as §1
Staphylococcus aureus [17] = assay: Antibacterial activity against methicillin-resistant Staphylococcus aureus clinical isolate 6 assessed as reduction in bacterial growth incubated for 16 to 20 hrs by CLSI-based broth microdilution method; type: functional; conditions: time 16-20 hrs; in short: as §1
Enterobacteriaceae [18] = assay: Antibacterial activity against NDM1 producing carbapenem-resistant Enterobacteriaceae clinical isolate 10 assessed as reduction in bacterial growth incubated for 16 to 20 hrs by CLSI-based broth microdilution method; type: functional; conditions: time 16-20 hrs; in short: as §1
Enterobacteriaceae [19] = assay: Antibacterial activity against NDM1 producing carbapenem-resistant Enterobacteriaceae clinical isolate 9 assessed as reduction in bacterial growth incubated for 16 to 20 hrs by CLSI-based broth microdilution method; type: functional; conditions: time 16-20 hrs; in short: as §1
Klebsiella pneumoniae [20] = assay: Antibacterial activity against carbapenem-resistant Klebsiella pneumoniae clinical isolate 9 assessed as reduction in bacterial growth incubated for 16 to 20 hrs by CLSI-based broth microdilution method; type: functional; conditions: time 16-20 hrs; in short: as §1
Klebsiella pneumoniae [21] = assay: Antibacterial activity against carbapenem-resistant Klebsiella pneumoniae clinical isolate 1 assessed as reduction in bacterial growth incubated for 16 to 20 hrs by CLSI-based broth microdilution method; type: functional; conditions: time 16-20 hrs; in short: as §1
Klebsiella pneumoniae [22] = assay: Antibacterial activity against carbapenem-resistant Klebsiella pneumoniae clinical isolate 2 assessed as reduction in bacterial growth incubated for 16 to 20 hrs by CLSI-based broth microdilution method; type: functional; conditions: time 16-20 hrs; in short: as §1
Staphylococcus aureus [23] = assay: Antibacterial activity against methicillin-resistant Staphylococcus aureus clinical isolate 1 assessed as reduction in bacterial growth incubated for 16 to 20 hrs by CLSI-based broth microdilution method; type: functional; conditions: time 16-20 hrs; in short: as §1
Escherichia coli = assay: Antibacterial activity against Escherichia coli ATCC 25922 assessed as reduction in bacterial growth incubated 16 to 20 hrs by CLSI-based broth microdilution method; type: functional; conditions: time 16-20 hrs; in short: as §2
Staphylococcus aureus [24] = assay: Antibacterial activity against methicillin-resistant Staphylococcus aureus clinical isolate 8 assessed as reduction in bacterial growth incubated for 16 to 20 hrs by CLSI-based broth microdilution method; type: functional; conditions: time 16-20 hrs; in short: as §1
Enterobacteriaceae [25] = assay: Antibacterial activity against NDM1 producing carbapenem-resistant Enterobacteriaceae clinical isolate 5 assessed as reduction in bacterial growth incubated for 16 to 20 hrs by CLSI-based broth microdilution method; type: functional; conditions: time 16-20 hrs; in short: as §1
Enterobacteriaceae [26] = assay: Antibacterial activity against NDM1 producing carbapenem-resistant Enterobacteriaceae clinical isolate 6 assessed as reduction in bacterial growth incubated for 16 to 20 hrs by CLSI-based broth microdilution method; type: functional; conditions: time 16-20 hrs; in short: as §1
Staphylococcus aureus [27] = assay: Antibacterial activity against methicillin-resistant Staphylococcus aureus clinical isolate 7 assessed as reduction in bacterial growth incubated for 16 to 20 hrs by CLSI-based broth microdilution method; type: functional; conditions: time 16-20 hrs; in short: as §1
Enterobacteriaceae [28] = assay: Antibacterial activity against NDM1 producing carbapenem-resistant Enterobacteriaceae clinical isolate 4 assessed as reduction in bacterial growth incubated for 16 to 20 hrs by CLSI-based broth microdilution method; type: functional; conditions: time 16-20 hrs; in short: as §1
Enterobacteriaceae [29] = assay: Antibacterial activity against NDM1 producing carbapenem-resistant Enterobacteriaceae clinical isolate 2 assessed as reduction in bacterial growth incubated for 16 to 20 hrs by CLSI-based broth microdilution method; type: functional; conditions: time 16-20 hrs; in short: as §1
Staphylococcus aureus [30] = assay: Antibacterial activity against methicillin-resistant Staphylococcus aureus clinical isolate 9 assessed as reduction in bacterial growth incubated for 16 to 20 hrs by CLSI-based broth microdilution method; type: functional; conditions: time 16-20 hrs; in short: as §1
Staphylococcus aureus [31] = assay: Antibacterial activity against methicillin-resistant Staphylococcus aureus clinical isolate 4 assessed as reduction in bacterial growth incubated for 16 to 20 hrs by CLSI-based broth microdilution method; type: functional; conditions: time 16-20 hrs; in short: as §1
Enterobacteriaceae [32] = assay: Antibacterial activity against NDM1 producing carbapenem-resistant Enterobacteriaceae clinical isolate 7 assessed as reduction in bacterial growth incubated for 16 to 20 hrs by CLSI-based broth microdilution method; type: functional; conditions: time 16-20 hrs; in short: as §1

MIC (Staphylococcus aureus [2]): 4 µg/mL
MIC (Salmonella enterica): 32 µg/mL
solubility [15]: Soluble
MIC (Enterococcus faecalis): 8 µg/mL
MIC (Escherichia coli): 32 µg/mL
SMILES: CCCCCCCCCCN(C[C@H]1CN(c2ccc(N3CCOCC3)c(F)c2)C(=O)O1)C(=O)[C@@H](N)CCCCN.Cl.Cl

MIC (Staphylococcus aureus [2]): 128 µg/mL
MIC (Salmonella enterica): > 128 µg/mL
solubility [15]: Soluble
MIC (Enterococcus faecalis): 128 µg/mL
MIC (Escherichia coli): > 128 µg/mL
SMILES: CCCCCCCN(C[C@H]1CN(c2ccc(N3CCOCC3)c(F)c2)C(=O)O1)C(=O)[C@@H](N)CCCCN.Cl.Cl

MIC (Staphylococcus aureus [2]): > 128 µg/mL
MIC (Salmonella enterica): > 128 µg/mL
MIC (Enterococcus faecalis): > 128 µg/mL
MIC (Escherichia coli): > 128 µg/mL
SMILES: NC[C@H]1CN(c2ccc(N3CCOCC3)c(F)c2)C(=O)O1

Further lines, the compound ahead of its results:

SMILES: CCCCCCCCCCCC[N+](C)(C)CC(=O)NC[C@H]1CN(c2ccc(N3CCOCC3)c(F)c2)C(=O)O1.[Cl-]
MIC (Klebsiella pneumoniae [1]): 64 µg/mL
MIC (Staphylococcus aureus [2]): 8 µg/mL
MIC (Klebsiella pneumoniae [3]): 32 µg/mL
MIC (Klebsiella pneumoniae [4]): 32 µg/mL
MIC (Klebsiella pneumoniae [5]): 64 µg/mL
MIC (Staphylococcus aureus [6]): 8 µg/mL
MIC (Klebsiella pneumoniae [7]): 64 µg/mL
MIC (Klebsiella pneumoniae [8]): 64 µg/mL
MIC (Staphylococcus aureus [9]): 8 µg/mL
MIC (Klebsiella pneumoniae [10]): 64 µg/mL
MIC (Staphylococcus aureus [11]): 4 µg/mL
MIC (Enterobacteriaceae [12]): 64 µg/mL
MIC (Enterobacteriaceae [13]): > 64 µg/mL
MIC (Salmonella enterica): 16 µg/mL
MIC (Enterobacteriaceae [14]): 16 µg/mL
solubility [15]: Soluble
MIC (Enterococcus faecalis): 4 µg/mL
MIC (Staphylococcus aureus [16]): 2 µg/mL
MIC (Staphylococcus aureus [17]): 4 µg/mL
MIC (Enterobacteriaceae [18]): 32 µg/mL
MIC (Enterobacteriaceae [19]): 16 µg/mL
MIC (Klebsiella pneumoniae [20]): 64 µg/mL
MIC (Klebsiella pneumoniae [21]): 32 µg/mL
MIC (Klebsiella pneumoniae [22]): 32 µg/mL
MIC (Staphylococcus aureus [23]): 4 µg/mL
MIC (Escherichia coli): 16 µg/mL
MIC (Staphylococcus aureus [24]): 8 µg/mL
MIC (Enterobacteriaceae [25]): 32 µg/mL
MIC (Enterobacteriaceae [26]): 16 µg/mL
MIC (Staphylococcus aureus [27]): 4 µg/mL
MIC (Enterobacteriaceae [28]): 64 µg/mL
MIC (Enterobacteriaceae [29]): > 64 µg/mL
MIC (Staphylococcus aureus [30]): 8 µg/mL
MIC (Staphylococcus aureus [31]): 16 µg/mL
MIC (Enterobacteriaceae [32]): 32 µg/mL

SMILES: CCCCCCCCCN(C[C@H]1CN(c2ccc(N3CCOCC3)c(F)c2)C(=O)O1)C(=O)[C@@H](N)CCCCN.Cl.Cl
MIC (Staphylococcus aureus [2]): 16 µg/mL
MIC (Salmonella enterica): 64 µg/mL
solubility [15]: Soluble
MIC (Enterococcus faecalis): 16 µg/mL
MIC (Escherichia coli): 64 µg/mL

SMILES: CCCCCCCC[N+](C)(C)CC(=O)NC[C@H]1CN(c2ccc(N3CCOCC3)c(F)c2)C(=O)O1.[Cl-]
MIC (Staphylococcus aureus [2]): 128 µg/mL
MIC (Salmonella enterica): 128 µg/mL
solubility [15]: Soluble
MIC (Enterococcus faecalis): 64 µg/mL
MIC (Escherichia coli): 128 µg/mL

SMILES: CCCC[N+](C)(C)CC(=O)NC[C@H]1CN(c2ccc(N3CCOCC3)c(F)c2)C(=O)O1.[Cl-]
MIC (Staphylococcus aureus [2]): > 128 µg/mL
MIC (Salmonella enterica): > 128 µg/mL
solubility [15]: Soluble
MIC (Enterococcus faecalis): > 128 µg/mL
MIC (Escherichia coli): > 128 µg/mL
